From ChEMBL document CHEMBL1147132, “Structure-activity relationship studies of gonadotropin-releasing hormone antagonists containing S-aryl/alkyl norcysteines and their oxidized derivatives” (J Med Chem, 2007)
Converted amounts (≈) assume the structure as drawn.

Key:
[1] = biological target: T1, Gonadotropin-releasing hormone receptor (Homo sapiens, UniProt P30968); experiment: Antagonist activity at human GnRHR expressed in HEK293 cells assessed as inhibition of GnRH-induced luciferase response by reporter gene assay; assay type: functional, cell-based
T1 sequence (P30968 whole entry): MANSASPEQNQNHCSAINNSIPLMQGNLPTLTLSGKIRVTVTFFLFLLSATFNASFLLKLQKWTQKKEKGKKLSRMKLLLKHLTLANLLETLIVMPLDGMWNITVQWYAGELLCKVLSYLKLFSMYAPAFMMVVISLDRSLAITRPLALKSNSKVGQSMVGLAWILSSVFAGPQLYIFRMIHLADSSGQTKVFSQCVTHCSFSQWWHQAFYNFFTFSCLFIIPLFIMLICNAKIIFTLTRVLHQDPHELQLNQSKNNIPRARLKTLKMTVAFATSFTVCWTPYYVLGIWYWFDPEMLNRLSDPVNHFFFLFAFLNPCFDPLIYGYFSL
In short: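 HEK293 cells stably expressing cloned human GnRHR and an LH alpha-subunit-promoter luciferase reporter, plated overnight. Compound in 1% DMSO was added 10 min before GnRH (1 nM final), then ≥5 h at 37 °C, 5% CO2, then luminescence. 11 half-log concentrations in duplicate. IC50 from four-parameter logistic fit, reported as geometric mean of ≥2 experiments.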

[2] = Solubility in 5% mannitol; assay type: physicochemical
[3] = biological target: T2, Gonadotropin-releasing hormone receptor (Homo sapiens) (UniProt P30968); experiment: Antagonist activity at human GnRHR expressed in COS7 cells assessed as inhibition of GnRH-stimulated inositol phosphate production after 2 hrs; assay type: functional, cell-based; settings: COS-7, filed as antagonist
T2 sequence (whole entry): T1 sequence (P30968 whole entry)
In short: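 COS-7 cells transiently transfected with WT hGnRH-R cDNA, labelled 18 h at 37 °C with 4 μCi/mL [3H]myo-inositol in inositol-free DMEM. Cells were washed in medium with 5 mM LiCl, then co-incubated 2 h at 37 °C with 10−8 M GnRH plus analogue at 10−8 to 10−5 M. IP was measured by Dowex anion-exchange and scintillation counting. Triplicate, repeated three or more times.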

[4] = tested on: Rattus norvegicus; experiment: Inhibition of plasma testosterone levels in Sprague-Dawley rat at 19.6 uM, sc by enzyme-linked immunosorbent assay; assay type: functional
In short: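 Intact adult male Sprague-Dawley rats (275–310 g, 3 per group) received subcutaneous mini-pumps for seven days. Solutions were in 1:3 DMSO/water: 19.6 μM (~0.66 nM/day/kg), or 9.8 μM (~0.33 nM/day/kg). Sham-operated controls. Plasma was sampled on days 3–7 and testosterone measured by ELISA. Values are means of days 4–7.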

[5] = Ratio of IC50 for rat GnRHR to IC50 for human GnRHR in HEK293 cells; assay type: functional
[6] = biological target: T3, Gonadotropin-releasing hormone receptor (Rattus norvegicus, UniProt P30969); experiment: Antagonist activity at rat GnRHR expressed in HEK293 cells assessed as inhibition of GnRH-induced luciferase response by reporter gene assay; assay type: functional, cell-based
T3 sequence (P30969 whole entry): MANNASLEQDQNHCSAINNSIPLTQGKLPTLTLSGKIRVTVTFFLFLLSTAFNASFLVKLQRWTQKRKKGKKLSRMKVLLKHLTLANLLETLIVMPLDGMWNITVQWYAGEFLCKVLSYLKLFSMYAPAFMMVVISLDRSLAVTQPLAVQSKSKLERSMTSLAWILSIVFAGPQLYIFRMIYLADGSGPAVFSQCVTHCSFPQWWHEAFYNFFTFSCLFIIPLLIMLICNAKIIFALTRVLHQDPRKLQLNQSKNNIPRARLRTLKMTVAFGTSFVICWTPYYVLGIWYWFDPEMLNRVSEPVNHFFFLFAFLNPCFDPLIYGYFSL
In short: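 Rat GnRHR stably expressed in HEK293 cells, transiently transfected with an NFAT-responsive luciferase reporter, plated after 16 h and assayed next day. Compound in 1% DMSO was given 10 min before 1 nM GnRH (final), ≥5 h at 37 °C, then luminescence. Duplicates at 11 half-log concentrations. IC50 by four-parameter logistic fit, geometric mean of ≥2 experiments.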

Row | Structure (SMILES) | IC50 [1] | solubility [2] [mg/mL] | Activity [3] | Plasma testosterone level [4] [ng/mL] | Ratio IC50 [5] | IC50 [6]
1 | CC(=O)Nc1ccc(C[C@H](NC(=O)[C@H](CO)NC(=O)[C@@H](Cc2cccnc2)NC(=O)[C@@H](Cc2ccc(Cl)cc2)NC(=O)[C@@H](Cc2ccc3ccccc3c2)NC(C)=O)C(=O)N[C@H](Cc2ccc(NC(C)=O)cc2)C(=O)N[C@@H](CC(C)C)C(=O)N[C@@H](CCCCNC(C)C)C(=O)N2CCC[C@H]2C(=O)N[C@@H](C(N)=O)[S+](C)[O-])cc1 (stereo not given in full) | 0.83 nM (antagonist) | 50 (≈ 31.6 mM) |  |  |  | 
2 | CC(=O)Nc1ccc(C[C@H](NC(=O)[C@H](CO)NC(=O)[C@@H](Cc2cccnc2)NC(=O)[C@@H](Cc2ccc(Cl)cc2)NC(=O)[C@@H](Cc2ccc3ccccc3c2)NC(C)=O)C(=O)N[C@H](Cc2ccc(NC(C)=O)cc2)C(=O)N[C@@H](C(=O)N[C@@H](CCCCNC(C)C)C(=O)N2CCC[C@H]2C(=O)N[C@H](C)C(N)=O)[S+]([O-])C(C)C)cc1 (stereo not given in full) | 3 nM (antagonist) | 50 (≈ 31.9 mM) |  |  |  | 
3 | CC(=O)Nc1ccc(C[C@H](NC(=O)[C@H](CO)NC(=O)[C@@H](Cc2cccnc2)NC(=O)[C@@H](Cc2ccc(Cl)cc2)NC(=O)[C@@H](Cc2ccc3ccccc3c2)NC(C)=O)C(=O)N[C@H](Cc2ccc(NC(C)=O)cc2)C(=O)N[C@H](SC(C)C)C(=O)N[C@@H](CCCCNC(C)C)C(=O)N2CCC[C@H]2C(=O)N[C@H](C)C(N)=O)cc1 | 0.81 nM (antagonist) | 50 (≈ 32.2 mM) | Antagonist |  |  | 
4 | CS[C@H](NC(=O)[C@@H]1CCCN1C(=O)[C@H](CCCCNC(C)C)NC(=O)[C@H](CC(C)C)NC(=O)[C@@H](Cc1ccc(NC(C)=O)cc1)NC(=O)[C@H](Cc1ccc(NC(C)=O)cc1)NC(=O)[C@H](CO)NC(=O)[C@@H](Cc1cccnc1)NC(=O)[C@@H](Cc1ccc(Cl)cc1)NC(=O)[C@@H](Cc1ccc2ccccc2c1)NC(C)=O)C(N)=O | 0.8 nM (antagonist) | 50 (≈ 31.9 mM) | Antagonist | 2.21 | 2.13 | 1.7 nM (antagonist)
5 | CS[C@@H](NC(=O)[C@@H](Cc1cccnc1)NC(=O)[C@@H](Cc1ccc(Cl)cc1)NC(=O)[C@@H](Cc1ccc2ccccc2c1)NC(C)=O)C(=O)N[C@@H](Cc1ccc(NC(C)=O)cc1)C(=O)N[C@H](Cc1ccc(NC(C)=O)cc1)C(=O)N[C@@H](CC(C)C)C(=O)N[C@@H](CCCCNC(C)C)C(=O)N1CCC[C@H]1C(=O)N[C@H](C)C(N)=O | 25 nM (antagonist) | 50 (≈ 32.3 mM) | Antagonist |  |  | 
6 | CC(=O)Nc1ccc(C[C@H](NC(=O)[C@H](CO)NC(=O)[C@@H](Cc2cccnc2)NC(=O)[C@@H](Cc2ccc(Cl)cc2)NC(=O)[C@@H](Cc2ccc3ccccc3c2)NC(C)=O)C(=O)N[C@H](Cc2ccc(NC(C)=O)cc2)C(=O)N[C@@H](CC(C)C)C(=O)N[C@@H](CCCCNC(C)C)C(=O)N2CCC[C@H]2C(=O)N[C@H](C(N)=O)[S+](C)[O-])cc1 (stereo not given in full) | 0.87 nM (antagonist) | 50 (≈ 31.6 mM) |  |  |  | 
7 | CC(=O)Nc1ccc(C[C@H](NC(=O)[C@H](CO)NC(=O)[C@@H](CCC(N)=O)NC(=O)[C@@H](Cc2ccc(Cl)cc2)NC(=O)[C@@H](Cc2ccc3ccccc3c2)NC(C)=O)C(=O)N[C@H](Cc2ccc(NC(C)=O)cc2)C(=O)N[C@H](C(=O)N[C@@H](CCCCNC(C)C)C(=O)N2CCC[C@H]2C(=O)N[C@H](C)C(N)=O)S(=O)(=O)C(C)C)cc1 | 3810 nM (antagonist) | 50 (≈ 32 mM) |  |  |  | 
8 | CC(=O)Nc1ccc(C[C@H](NC(=O)[C@H](CO)NC(=O)[C@@H](CCC(N)=O)NC(=O)[C@@H](Cc2ccc(Cl)cc2)NC(=O)[C@@H](Cc2ccc3ccccc3c2)NC(C)=O)C(=O)N[C@H](Cc2ccc(NC(C)=O)cc2)C(=O)N[C@@H](SC(C)C)C(=O)N[C@@H](CCCCNC(C)C)C(=O)N2CCC[C@H]2C(=O)N[C@H](C)C(N)=O)cc1 | 6.2 nM (antagonist) | 50 (≈ 32.7 mM) |  |  |  | 
9 | CC(=O)Nc1ccc(C[C@H](NC(=O)[C@H](CO)NC(=O)[C@@H](CCC(N)=O)NC(=O)[C@@H](Cc2ccc(Cl)cc2)NC(=O)[C@@H](Cc2ccc3ccccc3c2)NC(C)=O)C(=O)N[C@H](Cc2ccc(NC(C)=O)cc2)C(=O)N[C@@H](C(=O)N[C@@H](CCCCNC(C)C)C(=O)N2CCC[C@H]2C(=O)N[C@H](C)C(N)=O)[S+]([O-])C(C)C)cc1 (stereo not given in full) | 85 nM (antagonist) | 50 (≈ 32.3 mM) |  |  |  | 
10 | CC(=O)Nc1ccc(C[C@H](NC(=O)[C@H](CO)NC(=O)[C@@H](CCC(N)=O)NC(=O)[C@@H](Cc2ccc(Cl)cc2)NC(=O)[C@@H](Cc2ccc3ccccc3c2)NC(C)=O)C(=O)N[C@H](Cc2ccc(NC(C)=O)cc2)C(=O)N[C@H](SC(C)C)C(=O)N[C@@H](CCCCNC(C)C)C(=O)N2CCC[C@H]2C(=O)N[C@H](C)C(N)=O)cc1 | 39 nM (antagonist) | 50 (≈ 32.7 mM) |  |  |  | 
11 | CC(=O)Nc1ccc(C[C@H](NC(=O)[C@@H](NC(=O)[C@@H](Cc2cccnc2)NC(=O)[C@@H](Cc2ccc(Cl)cc2)NC(=O)[C@@H](Cc2ccc3ccccc3c2)NC(C)=O)[S+](C)[O-])C(=O)N[C@H](Cc2ccc(NC(C)=O)cc2)C(=O)N[C@@H](CC(C)C)C(=O)N[C@@H](CCCCNC(C)C)C(=O)N2CCC[C@H]2C(=O)N[C@H](C)C(N)=O)cc1 (stereo not given in full) | 4.6 nM (antagonist) | 50 (≈ 31.9 mM) |  |  |  | 
12 | CS[C@H](NC(=O)[C@@H](Cc1cccnc1)NC(=O)[C@@H](Cc1ccc(Cl)cc1)NC(=O)[C@@H](Cc1ccc2ccccc2c1)NC(C)=O)C(=O)N[C@@H](Cc1ccc(NC(C)=O)cc1)C(=O)N[C@H](Cc1ccc(NC(C)=O)cc1)C(=O)N[C@@H](CC(C)C)C(=O)N[C@@H](CCCCNC(C)C)C(=O)N1CCC[C@H]1C(=O)N[C@H](C)C(N)=O | 1.2 nM (antagonist) | 50 (≈ 32.3 mM) | Antagonist | 1.99 | 2 | 2.4 nM (antagonist)
13 | CC(=O)Nc1ccc(C[C@H](NC(=O)[C@H](CO)NC(=O)[C@@H](CCC(N)=O)NC(=O)[C@@H](Cc2ccc(Cl)cc2)NC(=O)[C@@H](Cc2ccc3ccccc3c2)NC(C)=O)C(=O)N[C@H](Cc2ccc(NC(C)=O)cc2)C(=O)N[C@@H](C(=O)N[C@@H](CCCCNC(C)C)C(=O)N2CCC[C@H]2C(=O)N[C@H](C)C(N)=O)S(=O)(=O)C(C)C)cc1 | 2000 nM (antagonist) | 50 (≈ 32 mM) |  |  |  | 
14 | CC(=O)Nc1ccc(C[C@H](NC(=O)[C@H](NC(=O)[C@@H](Cc2cccnc2)NC(=O)[C@@H](Cc2ccc(Cl)cc2)NC(=O)[C@@H](Cc2ccc3ccccc3c2)NC(C)=O)[S+](C)[O-])C(=O)N[C@H](Cc2ccc(NC(C)=O)cc2)C(=O)N[C@@H](CC(C)C)C(=O)N[C@@H](CCCCNC(C)C)C(=O)N2CCC[C@H]2C(=O)N[C@H](C)C(N)=O)cc1 (stereo not given in full) | 6.9 nM (antagonist) | 50 (≈ 31.9 mM) |  |  |  | 
15 | CC(=O)Nc1ccc(C[C@H](NC(=O)[C@H](CO)NC(=O)[C@@H](Cc2cccnc2)NC(=O)[C@@H](Cc2ccc(Cl)cc2)NC(=O)[C@@H](Cc2ccc3ccccc3c2)NC(C)=O)C(=O)N[C@H](Cc2ccc(NC(C)=O)cc2)C(=O)N[C@H](C(=O)N[C@@H](CCCCNC(C)C)C(=O)N2CCC[C@H]2C(=O)N[C@H](C)C(N)=O)[S+]([O-])C(C)C)cc1 (stereo not given in full) | 1.2 nM (antagonist) | 50 (≈ 31.9 mM) |  | 3.22 | 2.67 | 3.2 nM (antagonist)
16 | CC(=O)Nc1ccc(C[C@H](NC(=O)[C@H](CO)NC(=O)[C@@H](CCC(N)=O)NC(=O)[C@@H](Cc2ccc(Cl)cc2)NC(=O)[C@@H](Cc2ccc3ccccc3c2)NC(C)=O)C(=O)N[C@H](Cc2ccc(NC(C)=O)cc2)C(=O)N[C@H](C(=O)N[C@@H](CCCCNC(C)C)C(=O)N2CCC[C@H]2C(=O)N[C@H](C)C(N)=O)[S+]([O-])C(C)C)cc1 (stereo not given in full) | 13 nM (antagonist) | 50 (≈ 32.3 mM) |  |  |  | 
